# Experimental data taken from ChEMBL document CHEMBL1772946, “Identification and initial SAR of silybin: an Hsp90 inhibitor” (Bioorg Med Chem Lett, 2011).
# The source made the active and inactive calls. The calls are words filed in the database; no cut-off is given here.
# Assays:
# [1] = biological target: T1, Heat shock protein HSP90 (Homo sapiens) (UniProt P07900+P08238); assay: Inhibition of Hsp90 in human MCF7 cells assessed as Her2 degradation after 24 hrs by Western blot analysis; format: cell-based
# Procedure, shortened: (§1)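 MCF-7 breast cancer cells were treated for 24 h with a range of compound concentrations. Cell lysates were probed by Western blot for Her2, Raf, Akt and Hsp90, with actin as a non-client control.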
# SK-BR-3 = assay: Antiproliferative activity against estrogen receptor-deficient human SKBR3 cells expressing HER2; format: functional
# Procedure, shortened: (§2)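 Cell proliferation assay against SKBr3 (ER-negative, HER2-overexpressing) and MCF-7 (ER-positive) breast cancer cells. Values are mean ± standard deviation of at least two separate experiments, each performed in triplicate.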
# [2] = biological target: T1, Heat shock protein HSP90 (Homo sapiens); assay: Inhibition of Hsp90 in human MCF7 cells assessed as Raf degradation after 24 hrs by Western blot analysis; format: cell-based; procedure, shortened: as §1
# [3] = biological target: T1, Heat shock protein HSP90 (Homo sapiens); assay: Inhibition of Hsp90 in human MCF7 cells assessed as Akt degradation after 24 hrs by Western blot analysis; format: cell-based; procedure, shortened: as §1
# [4] = biological target: T1, Heat shock protein HSP90 (Homo sapiens); assay: Inhibition of Hsp90 in human MCF7 cells assessed as degradation after 24 hrs by Western blot analysis
# MCF7 = assay: Antiproliferative activity against human MCF7 cells expressing estrogen receptor; format: functional; procedure, shortened: as §2
# [5] = biological target: T2, Heat shock protein HSP 90 (Oryctolagus cuniculus) (UniProt P11500); conditions: 1 ug/ml
# T2 sequence (whole entry): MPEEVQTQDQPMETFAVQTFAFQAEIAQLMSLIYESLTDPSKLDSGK
# [6] = biological target: T2, Heat shock protein HSP 90 (Oryctolagus cuniculus); conditions: 1 ug/ml; remark: listed apart in the source
# [7] = biological target: T1, Heat shock protein HSP90 (Homo sapiens); assay: Inhibition of Hsp90 in human MCF7 cells assessed as Her2 degradation at 50 to 1000 uM by Western blot analysis; format: cell-based
# [8] = biological target: T2, Heat shock protein HSP 90 (Oryctolagus cuniculus); assay: Inhibition of Hsp90-dependent maturation of [35S]-labeled His-tagged […] in rabbit reticulocyte lysate at 2 mM by anti-His-tag pull down assay
# [9] = biological target: T2, Heat shock protein HSP 90 (Oryctolagus cuniculus); assay: Inhibition of Hsp90-dependent activation of [35S]-labeled His-tagged […] in rabbit reticulocyte lysate by anti-His-tag pull down assay
# [10] = biological target: T1, Heat shock protein HSP90 (Homo sapiens); assay: Inhibition of Hsp90 in human MCF7 cells assessed as Akt degradation at 50 to 1000 uM by Western blot analysis; format: cell-based
# [11] = biological target: T1, Heat shock protein HSP90 (Homo sapiens); assay: Inhibition of Hsp90 in human MCF7 cells assessed as Hsp90 degradation at 50 to 1000 uM by Western blot analysis; format: cell-based
# [12] = biological target: T2, Heat shock protein HSP 90 (Oryctolagus cuniculus); assay: Inhibition of Hsp90-dependent activation of [35S]-labeled His-tagged […] in rabbit reticulocyte lysate at 2 mM by anti-His-tag pull down assay
# [13] = biological target: T1, Heat shock protein HSP90 (Homo sapiens); assay: Inhibition of Hsp90 in human MCF7 cells assessed as Raf degradation at 50 to 1000 uM by Western blot analysis; format: cell-based
# Oryctolagus cuniculus = organism: Oryctolagus cuniculus; assay: Inhibition of Hsp90/Cdc37 interaction with [35S]-labeled His-tagged […] in rabbit reticulocyte lysate at 2 mM by Western blot analysis
SMILES,Activity (SK-BR-3) [µM],Activity (MCF7) [µM],other results
COc1cc(C2Oc3cc(C4Oc5ccccc5C(=O)C4O)ccc3OC2CO)ccc1O (configuration not stated),11.12,13.42,inhibition [1]: Dose-dependent effect; inhibition [2]: Dose-dependent effect; inhibition [3]: Dose-dependent effect; inhibition [4]: Dose-dependent effect
COc1cc(C2Oc3cc(C4Oc5cccc(O)c5C(=O)C4O)ccc3OC2CO)ccc1O (configuration not stated),11.9,17.66,–
COc1cc(C2Oc3cc(/C=C/C(=O)c4c(O)cccc4O)ccc3OC2CO)ccc1O (configuration not stated),25.03,22.58,–
COc1cc(C2Oc3cc(/C=C/C(=O)c4ccccc4O)ccc3OC2CO)ccc1O (configuration not stated),19.87,12.07,–
COc1cc(C2Oc3cc([C@H]4Oc5cc(O)cc(O)c5C(=O)[C@@H]4O)ccc3OC2CO)ccc1O (stereo in doubt) [SILIBININ],197,222.8,–
COc1cc(C2Oc3cc(C4CC(=O)c5ccccc5O4)ccc3OC2CO)ccc1O (configuration not stated),16.25,13.66,–
COc1cc(C2Oc3cc(C4CC(=O)c5cc(O)ccc5O4)ccc3OC2CO)ccc1O (configuration not stated),15.63,15.62,inhibition [1]: Dose-dependent effect; inhibition [2]: Dose-dependent effect; inhibition [3]: Dose-dependent effect; inhibition [4]: Dose-dependent effect
O=C1c2c(O)cc(O)cc2OC(c2ccc3c(c2)OC(c2ccc(O)cc2)C(CO)O3)C1O (configuration not stated),210.6,138.7,–
COc1cc(C2Oc3cc(/C=C/C(=O)c4cc(O)ccc4O)ccc3OC2CO)ccc1O (configuration not stated),35.84,12.17,–
COC1=C2C[C@@H](C)C[C@H](OC)[C@H](O)[C@@H](C)/C=C(\C)[C@H](OC(N)=O)[C@@H](OC)/C=C\C=C(/C)C(=O)NC(=CC1=O)C2=O,–,–,inhibition [5]: Active; inhibition [6]: Active
COc1cc(C2Oc3cc(/C=C/C(=O)c4ccc(O)cc4O)ccc3OC2CO)ccc1O (configuration not stated),37.14,16.91,–
COc1cc(C2Oc3cc([C@H]4Oc5cc(O)cc(O)c5C(=O)[C@@H]4O)ccc3OC2CO)ccc1O (stereo in doubt; 24) [SILIBININ],196.3,196.4,–
COc1cc(C2Oc3cc(C4CC(=O)c5c(O)cccc5O4)ccc3OC2CO)ccc1O (configuration not stated),47.73,50.32,–
COc1cc(C2Oc3cc(C4Oc5ccc(O)cc5C(=O)C4O)ccc3OC2CO)ccc1O (configuration not stated),13.41,17.8,–
COc1cc(C2Oc3cc(C4Oc5cc(O)ccc5C(=O)C4O)ccc3OC2CO)ccc1O (configuration not stated),16.04,11.92,–
COc1cc(C2Oc3cc([C@H]4Oc5cc(O)cc(O)c5C(=O)[C@@H]4O)ccc3OC2CO)ccc1O (stereo in doubt),–,–,inhibition [7]: Active; inhibition [8]: Active; inhibition [9]: Dose-dependent effect; inhibition [10]: Active; inhibition [11]: Active; inhibition [12]: Active; inhibition [13]: Active; inhibition (Oryctolagus cuniculus): inactive
COc1cc(C2Oc3cc(C4CC(=O)c5c(O)cc(O)cc5O4)ccc3OC2CO)ccc1O (configuration not stated),101.2,104.2,–
COc1cc(C2Oc3cc(/C=C/C(=O)c4c(O)cc(O)cc4O)ccc3OC2CO)ccc1O (configuration not stated),111.4,109.3,–
COc1cc(C2Oc3cc(C4CC(=O)c5ccc(O)cc5O4)ccc3OC2CO)ccc1O (configuration not stated),41.91,41.58,–
